Assay results as given in ChEMBL document CHEMBL1142796 (Bioorg Med Chem Lett, 2005).

Assays:
[1] = target: Neuronal acetylcholine receptor; alpha3/beta4 (Rattus norvegicus, UniProt P04757+P12392); experiment: Effective concentration against rat alpha3-beta4 nicotinic acetylcholine receptor; assay type: protein-complex assay
Procedure, shortened: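 Rat α3β4 expressed in Xenopus oocytes, two-electrode voltage clamp at −60 mV, perfused at 4 ml/min. Peak current was normalized to the preceding ACh control and rescaled to the ACh maximum.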

[2] = target: Neuronal acetylcholine receptor subunit alpha-7 (Rattus norvegicus) (UniProt Q05941); experiment: Maximal response against rat alpha-7 nicotinic acetylcholine receptor
Procedure, shortened: (§1)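 Rat α7 expressed in Xenopus oocytes, two-electrode voltage clamp at −60 mV, perfused at 2 ml/min. Controls were 300 μM ACh applied for 12 s with 181 s washout, given as two controls, then drug, then a control. Net-charge responses were normalized to the preceding ACh control and rescaled to the ACh maximum.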

[3] = target: Neuronal acetylcholine receptor; alpha3/beta4 (Rattus norvegicus) (UniProt P04757+P12392); experiment: Maximal response against rat alpha3-beta4 nicotinic acetylcholine receptor; assay type: protein-complex assay
Procedure, shortened: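 Rat α3β4 expressed in Xenopus oocytes, two-electrode voltage clamp at −60 mV, perfused at 4 ml/min. Controls were 100 μM ACh applied for 8 s with 241 s washout, given as two controls, then drug, then a control. Peak current was normalized to the preceding ACh control and rescaled to the ACh maximum.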

[4] = target: Neuronal acetylcholine receptor; alpha4/beta2 (Rattus norvegicus) (UniProt P09483+P12390); experiment: Maximal response against rat alpha4-beta2 nicotinic acetylcholine receptor; assay type: protein-complex assay
Procedure, shortened: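 Rat α4β2 expressed in Xenopus oocytes, two-electrode voltage clamp at −60 mV, perfused at 4 ml/min. Controls were 10 μM ACh applied for 8 s with 241 s washout, given as two controls, then drug, then a control. Peak current was normalized to the preceding ACh control and rescaled to the ACh maximum.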

[5] = target: T1, Neuronal acetylcholine receptor subunit alpha-7 (Rattus norvegicus, UniProt Q05941); experiment: Effective concentration against rat alpha-7 nicotinic acetylcholine receptor
Procedure, shortened: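 Rat α7 expressed in Xenopus oocytes, two-electrode voltage clamp at −60 mV, perfused at 2 ml/min. Net-charge responses were normalized to the preceding ACh control and rescaled to the ACh maximum.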

[6] = target: T2, Neuronal acetylcholine receptor; alpha4/beta2 (Rattus norvegicus, UniProt P09483+P12390); experiment: Inhibition of [3H]nicotine binding to alpha4-beta2 nicotinic acetylcholine receptor of rat brain membrane
[7] = target: T1, Neuronal acetylcholine receptor subunit alpha-7; experiment: Inhibition of [3H]-MLA binding to alpha-7 nicotinic acetylcholine receptor of rat brain membrane
[8] = target: T2, Neuronal acetylcholine receptor; alpha4/beta2; experiment: Effective concentration against rat alpha4-beta2 nicotinic acetylcholine receptor; assay type: protein-complex assay
Procedure, shortened: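 Rat α4β2 expressed in Xenopus oocytes, two-electrode voltage clamp at −60 mV, perfused at 4 ml/min. Peak current was normalized to the preceding ACh control and rescaled to the ACh maximum.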

[9] = target: T1, Neuronal acetylcholine receptor subunit alpha-7; experiment: Inhibition of [3H]MLA binding to rat alpha7 nicotinic acetylcholine receptor
[10] = target: T1, Neuronal acetylcholine receptor subunit alpha-7; experiment: Effective concentration against rat alpha7 nicotinic acetylcholine receptor; procedure, shortened: as §1

T2 sequence (P09483 whole entry): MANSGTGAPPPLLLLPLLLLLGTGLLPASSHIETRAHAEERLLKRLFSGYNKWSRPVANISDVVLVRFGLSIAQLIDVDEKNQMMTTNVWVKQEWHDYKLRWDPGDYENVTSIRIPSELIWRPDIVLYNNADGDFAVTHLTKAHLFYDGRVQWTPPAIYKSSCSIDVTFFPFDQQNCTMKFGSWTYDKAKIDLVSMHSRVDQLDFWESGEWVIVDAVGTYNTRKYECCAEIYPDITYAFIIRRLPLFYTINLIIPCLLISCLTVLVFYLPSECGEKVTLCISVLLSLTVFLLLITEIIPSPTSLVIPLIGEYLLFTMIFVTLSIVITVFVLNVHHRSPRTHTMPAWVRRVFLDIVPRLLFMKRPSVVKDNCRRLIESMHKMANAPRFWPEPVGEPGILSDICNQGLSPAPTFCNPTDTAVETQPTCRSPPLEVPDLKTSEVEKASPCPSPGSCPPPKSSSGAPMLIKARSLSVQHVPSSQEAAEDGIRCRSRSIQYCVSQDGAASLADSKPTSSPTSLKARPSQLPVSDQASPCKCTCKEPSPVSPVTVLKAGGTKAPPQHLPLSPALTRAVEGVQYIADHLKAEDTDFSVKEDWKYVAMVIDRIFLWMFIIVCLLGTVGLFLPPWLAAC
T2 sequence (P12390 whole entry): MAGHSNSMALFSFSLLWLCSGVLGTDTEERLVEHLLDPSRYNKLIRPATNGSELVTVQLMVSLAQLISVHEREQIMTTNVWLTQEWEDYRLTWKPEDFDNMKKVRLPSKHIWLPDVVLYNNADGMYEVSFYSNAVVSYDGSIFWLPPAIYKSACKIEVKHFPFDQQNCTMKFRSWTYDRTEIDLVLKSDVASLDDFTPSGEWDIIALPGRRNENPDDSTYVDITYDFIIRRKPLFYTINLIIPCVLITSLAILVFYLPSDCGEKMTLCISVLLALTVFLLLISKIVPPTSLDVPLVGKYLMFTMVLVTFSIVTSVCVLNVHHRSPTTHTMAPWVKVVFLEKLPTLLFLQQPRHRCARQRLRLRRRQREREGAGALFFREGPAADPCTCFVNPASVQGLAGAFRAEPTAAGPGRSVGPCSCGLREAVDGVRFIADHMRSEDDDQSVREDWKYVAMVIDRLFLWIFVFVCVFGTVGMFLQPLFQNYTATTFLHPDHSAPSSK
Sequence of Neuronal acetylcholine receptor subunit alpha-7 (Rattus norvegicus) (Q05941 whole entry, the tested form may be a part): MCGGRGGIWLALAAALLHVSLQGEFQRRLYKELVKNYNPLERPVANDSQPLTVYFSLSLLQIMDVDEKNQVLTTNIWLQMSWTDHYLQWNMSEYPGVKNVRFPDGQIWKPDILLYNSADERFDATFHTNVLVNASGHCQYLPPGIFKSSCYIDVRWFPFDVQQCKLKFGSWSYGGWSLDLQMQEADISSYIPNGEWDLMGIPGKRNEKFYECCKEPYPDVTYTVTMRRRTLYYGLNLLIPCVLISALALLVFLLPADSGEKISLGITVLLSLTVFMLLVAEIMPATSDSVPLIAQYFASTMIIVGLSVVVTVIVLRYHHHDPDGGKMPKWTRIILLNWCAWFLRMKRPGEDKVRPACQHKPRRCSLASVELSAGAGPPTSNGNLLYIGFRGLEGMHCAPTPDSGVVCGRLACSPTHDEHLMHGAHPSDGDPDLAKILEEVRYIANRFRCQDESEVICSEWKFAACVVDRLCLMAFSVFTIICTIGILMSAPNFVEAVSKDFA
T1 sequence (Q05941 whole entry, the tested form may be a part): as above
Sequence of Neuronal acetylcholine receptor; alpha3/beta4 (P04757 whole entry, the tested form may be a part): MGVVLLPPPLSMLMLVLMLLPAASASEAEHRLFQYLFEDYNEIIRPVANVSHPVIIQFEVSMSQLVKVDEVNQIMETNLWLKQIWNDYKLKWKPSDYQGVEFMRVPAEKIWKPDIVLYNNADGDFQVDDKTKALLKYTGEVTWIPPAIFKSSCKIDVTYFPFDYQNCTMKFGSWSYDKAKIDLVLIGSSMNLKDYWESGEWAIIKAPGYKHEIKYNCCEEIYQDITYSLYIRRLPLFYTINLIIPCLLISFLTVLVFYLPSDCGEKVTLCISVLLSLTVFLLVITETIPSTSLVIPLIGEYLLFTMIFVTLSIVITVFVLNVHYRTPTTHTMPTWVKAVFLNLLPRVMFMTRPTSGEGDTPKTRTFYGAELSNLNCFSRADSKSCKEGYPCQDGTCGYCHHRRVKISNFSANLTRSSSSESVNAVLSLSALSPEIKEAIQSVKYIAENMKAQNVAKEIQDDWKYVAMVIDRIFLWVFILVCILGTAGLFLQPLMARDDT
Sequence of Neuronal acetylcholine receptor; alpha3/beta4 (P12392 whole entry, the tested form may be a part): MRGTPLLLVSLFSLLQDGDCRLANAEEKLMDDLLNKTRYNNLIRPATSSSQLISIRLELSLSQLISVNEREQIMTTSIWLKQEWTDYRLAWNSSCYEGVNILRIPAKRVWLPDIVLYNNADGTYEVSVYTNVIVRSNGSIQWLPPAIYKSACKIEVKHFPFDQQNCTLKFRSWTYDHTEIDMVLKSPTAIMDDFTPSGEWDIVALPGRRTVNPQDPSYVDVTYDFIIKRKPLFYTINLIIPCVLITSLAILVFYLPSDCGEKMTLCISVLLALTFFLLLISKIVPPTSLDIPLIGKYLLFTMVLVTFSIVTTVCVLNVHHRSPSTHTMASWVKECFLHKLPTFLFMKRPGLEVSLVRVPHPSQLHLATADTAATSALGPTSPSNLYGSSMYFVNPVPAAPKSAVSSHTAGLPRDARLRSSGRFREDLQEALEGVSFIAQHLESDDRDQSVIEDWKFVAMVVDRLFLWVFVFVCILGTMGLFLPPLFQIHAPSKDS

Structure (SMILES) | EC50 [1] | Imax [2] | Imax [3] | Imax [4] | EC50 [5] | Ki [6] | Ki [7] | EC50 [8] | Ki [9] | EC50 [10]
CN1CCC[C@H]1c1ccc[n+]([BH2-]C#N)c1 | 28 µM | 0.15 | 0.06 | 0.05 | 21 µM | 0.041 µM | 15.2 µM | 150 µM |  | 
CN1CC[C@@H]2CCc3cc[n+]([BH2-]C#N)cc3[C@@H]21 |  | 0.26 |  |  | 20 µM | 0.6 µM |  |  | 2.4 µM | 
CN1CCC[C@H]1c1cccnc1 |  | 0.6 | 0.69 | 0.17 |  |  |  |  |  | 
CN1CC[C@H]2CCc3ncccc3[C@H]21 |  |  |  |  |  | 12.2 µM |  |  |  | 
CN1CC[C@@H]2CCc3ccncc3[C@@H]21 |  | 0.11 |  |  |  | 0.4 µM |  |  |  | 44 µM
